Bioassay records (PubChem)
S1P2 ag = agonists of human S1P2 receptor; O95136; S1P2-expressing cell line, agonist reporter read-out; activation, % at 4.5 µM; 97,000 tested, 0.46% active; in the data active = activation above about 16%
GALR2 ag = GALR2 (human) receptor agonism; O43603; AID 803; activation, % (concentration not given with the values); GALR2-expressing cells, agonist activation read-out; 140,000 tested, 0.48% active; in the data active = activation above about 5%, passing the limit was not always enough
Rev-RRE block = inhibitors of HIV-1 Rev-RRE RNA interaction; inhibition, % at 8 µM; Rev peptide-RRE RNA binding, FRET; 97,000 tested, 0.79% active;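 active = inhibition above the screen-wide mean plus 3 SD, cut at about 35% in these data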
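Test system – labelled RRE RNA duplex and labelled Rev peptide · Signal – fluorescein-to-Cy5 FRET, 480 nm excitation · Evaluation – % inhibition of FRET ratio versus controls · Benchmarks – DMSO low control, neomycin B high control · Incubation – 5 min RNA-compound premix plus 15 min binding step, 25 °C · Medium – HEPES pH 7.5 salt buffer with EDTA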
EphB4 ephrin blk = antagonists of human EphB4-ephrin-B2 interaction | P54760 | EphB4 LBD / TNYL-RAW-Alexa532 peptide, fluorescence polarization | inhibition, % at 7 µM | 97,000 tested, 0.15% active;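 active = inhibition above the screen-wide mean inhibition plus 3 SD, cut at about 15% in these data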
GALR2 blocker = GALR2 (human) receptor antagonism | O43603 | GALR2-expressing cells, antagonist mode | inhibition, % at 4 µM | 140,000 tested, 0.39% active | AID 828; in the data active = inhibition above about 27%;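 note: cells stimulated with galanin 1-16 at roughly its EC80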
S1P2 blocker = antagonists of human S1P2 receptor; cell-based S1P2 antagonist assay, inhibition at 5 uM; AID 736; inhibition, % at 5 µM; O95136; 97,000 tested, 0.21% active; in the data active = inhibition above about 45%;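 note: CRE beta-lactamase reporter cells expressing human S1P2 stimulated with S1P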
Hits are given with their value; [ ] = dose if it differs, or a comment. In the library only some 1.8% were active in any assay of this set; here they are far more common.

Results for COc1ccc(C(=O)Nc2cccc(-c3cc4ccccc4oc3=O)c2)cc1[N+](=O)[O-] ?
GALR2 ag: inactive; GALR2 blocker: inactive

What do the screens show for `Cc1ccc(Cn2c(SCCN3CCCCC3)nc3c2c(=O)n(C)c(=O)n3C)cc1`?
S1P2 ag: inactive; GALR2 ag: inactive; Rev-RRE block: inactive; EphB4 ephrin blk: 16.3; GALR2 blocker: inactive; S1P2 blocker: inactive

Results for Cc1cc(C)c(S(=O)(=O)Nc2cccc(/C=C/C(=O)O)c2)c(C)c1 ?
GALR2 ag: inactive; GALR2 blocker: inactive

How did COc1cc(/C=N/NC(=O)c2cc(-c3cccn3C)n[nH]2)cc(OC)c1OC do in these assays?
S1P2 ag: inactive; GALR2 ag: inactive; Rev-RRE block: inactive; EphB4 ephrin blk: inactive; GALR2 blocker: inactive; S1P2 blocker: inactive

How did N#CC1=C(N)SC(N)=C(C#N)C1Cc1ccccc1 do in these assays?
S1P2 ag: inactive; GALR2 ag: inactive; Rev-RRE block: 47.0; EphB4 ephrin blk: inactive; GALR2 blocker: inactive; S1P2 blocker: inactive

Results for O=C1NC(=S)N/C1=C/c1cccc([N+](=O)[O-])c1O ?
S1P2 ag: inactive; GALR2 ag: inactive; Rev-RRE block: 69.3; EphB4 ephrin blk: inactive; GALR2 blocker: inactive; S1P2 blocker: inactive

How did O=C(Nc1nc2n(n1)C(c1ccccc1)C=C(c1ccccc1)N2)c1ccco1 (centres undefined) do in these assays?
S1P2 ag: inactive; GALR2 ag: inactive; Rev-RRE block: 46; EphB4 ephrin blk: inactive; GALR2 blocker: inactive; S1P2 blocker: inactive

What do the screens show for `C=CCNc1oc(/C=C/c2ccccc2)nc1C#N`?
S1P2 ag: 16.6; GALR2 ag: 12.2; Rev-RRE block: inactive; EphB4 ephrin blk: inactive; GALR2 blocker: inactive; S1P2 blocker: inactive

What do the screens show for `Cc1c(N=C2SCC(=O)N2/N=C/c2ccccc2)c(=O)n(-c2ccccc2)n1C`?
GALR2 ag: inactive; GALR2 blocker: inactive

How did Cc1nc2cc(NC(=O)N(C)c3ccc4ccccc4c3)ccc2o1 do in these assays?
S1P2 ag: inactive; GALR2 ag: 5.0; Rev-RRE block: inactive; EphB4 ephrin blk: inactive; GALR2 blocker: inactive; S1P2 blocker: inactive

What do the screens show for `CCN1C=C(C(=O)OC)C(c2cccc(C)c2)C(C(=O)OC)=C1`?
S1P2 ag: inactive; GALR2 ag: 14.0; Rev-RRE block: inactive; EphB4 ephrin blk: inactive; GALR2 blocker: inactive; S1P2 blocker: inactive

What do the screens show for `O=c1[nH]c(CSc2nc(-c3ccc(F)cc3)cs2)nc2ccccc12`?
GALR2 ag: inactive; GALR2 blocker: inactive

Results for CC1=Nc2ccccc2/C1=C/c1sc(=N)n(-c2nccs2)c1O ?
S1P2 ag: inactive; GALR2 ag: inactive; Rev-RRE block: 62.5; EphB4 ephrin blk: inactive; GALR2 blocker: inactive; S1P2 blocker: inactive

Results for CCOC(=O)CN(C(=O)CSc1nnc(COc2ccc(OC)cc2)n1C)c1ccccc1 ?
S1P2 ag: 96; GALR2 ag: inactive; Rev-RRE block: inactive; EphB4 ephrin blk: inactive; GALR2 blocker: inactive; S1P2 blocker: inactive

What do the screens show for `CN1CCc2c(sc3c2C(=O)NC(c2cn(Cc4ccccc4)c4ccccc24)N3)C1` (centres undefined)?
S1P2 ag: inactive; GALR2 ag: inactive; Rev-RRE block: 79; EphB4 ephrin blk: inactive; GALR2 blocker: inactive; S1P2 blocker: inactive

Results for CS(=O)(=O)Nc1nc2n(n1)C(c1ccccc1)C=C(c1ccc(Br)cc1)N2 (centres undefined) ?
S1P2 ag: inactive; GALR2 ag: inactive; Rev-RRE block: 60.9; EphB4 ephrin blk: inactive; GALR2 blocker: inactive; S1P2 blocker: inactive

How did CCC(=O)N/C(=N\OCc1ccc(F)cc1)c1nonc1NC(=O)CC do in these assays?
S1P2 ag: inactive; GALR2 ag: inactive; Rev-RRE block: inactive; EphB4 ephrin blk: inactive; GALR2 blocker: inactive; S1P2 blocker: inactive

What do the screens show for `CC(/C=N/Nc1nc(C)cc(C)n1)=C\c1ccc(C(C)C)cc1`?
GALR2 ag: inactive; GALR2 blocker: inactive

Results for COc1ccc(O[C@H]2C=C[C@@H](c3ccccc3)O[C@@H]2CO/N=C(\C)CCC(=O)OC[C@H]2O[C@H](c3ccccc3)C=C[C@@H]2Oc2ccc(OC)cc2)cc1 ?
GALR2 ag: inactive; GALR2 blocker: inactive

What do the screens show for `COc1ccc(-c2nc3ccccc3[nH]2)cc1`?
S1P2 ag: inactive; GALR2 ag: inactive; Rev-RRE block: inactive; EphB4 ephrin blk: inactive; GALR2 blocker: inactive; S1P2 blocker: inactive

Results for CCO/N=C(/C)c1c(O)c(C)c(-c2ccccc2)n(-c2ccccc2)c1=O ?
S1P2 ag: inactive; GALR2 ag: inactive; Rev-RRE block: inactive; EphB4 ephrin blk: inactive; GALR2 blocker: inactive; S1P2 blocker: inactive

Results for O=C(CCCn1c(=S)[nH]c2cc3c(cc2c1=O)OCO3)N1CCN(c2ccc(F)cc2)CC1 ?
S1P2 ag: inactive; GALR2 ag: inactive; Rev-RRE block: inactive; EphB4 ephrin blk: inactive; GALR2 blocker: inactive; S1P2 blocker: inactive

How did O=C(CCCn1c(=S)[nH]c2cc3c(cc2c1=O)OCO3)N1CCN(c2ccccc2F)CC1 do in these assays?
S1P2 ag: 31.5; GALR2 ag: inactive; Rev-RRE block: inactive; EphB4 ephrin blk: inactive; GALR2 blocker: inactive; S1P2 blocker: inactive

What do the screens show for `Cc1cc(-c2nnc(SCC(=O)NC3CCCC3)o2)no1`?
S1P2 ag: 70; GALR2 ag: inactive; Rev-RRE block: inactive; EphB4 ephrin blk: inactive; GALR2 blocker: inactive; S1P2 blocker: inactive

What do the screens show for `c1ccc(-c2nc3ccccn3c2NCc2ccc3c(c2)OCO3)cc1`?
S1P2 ag: 174.3; GALR2 ag: inactive; Rev-RRE block: inactive; EphB4 ephrin blk: inactive; GALR2 blocker: inactive; S1P2 blocker: inactive

What do the screens show for `CCc1ccc(NC(=O)C(C)OC(=O)c2ccc(N3CCCC3)c([N+](=O)[O-])c2)cc1` (centres undefined)?
GALR2 ag: inactive; GALR2 blocker: inactive

Results for CC(C)CC1C(C#N)=C(N)SC(N)=C1C#N ?
S1P2 ag: inactive; GALR2 ag: inactive; Rev-RRE block: inactive; EphB4 ephrin blk: inactive; GALR2 blocker: inactive; S1P2 blocker: inactive

How did COc1ccc(C2CC(c3ccc(Cl)cc3)Nc3nc(NC(=O)c4ccco4)nn32)cc1 (centres undefined) do in these assays?
S1P2 ag: inactive; GALR2 ag: inactive; Rev-RRE block: inactive; EphB4 ephrin blk: inactive; GALR2 blocker: inactive; S1P2 blocker: inactive

How did CCn1nc(NC(=O)c2ccccn2)c2cc3cccc(C)c3nc21 do in these assays?
S1P2 ag: 19; GALR2 ag: inactive; Rev-RRE block: inactive; EphB4 ephrin blk: inactive; GALR2 blocker: inactive; S1P2 blocker: inactive

How did Cc1ccnc(N/C=C(\C#N)c2nc(-c3cccc(Br)c3)cs2)c1 do in these assays?
S1P2 ag: inactive; GALR2 ag: inactive; Rev-RRE block: 136.0[fluorescence artefact?]; EphB4 ephrin blk: inactive; GALR2 blocker: inactive; S1P2 blocker: inactive

How did COc1ccc(C(C)=O)cc1CSc1nnc(-c2ccc(Cl)cc2)n1-c1ccccc1 do in these assays?
S1P2 ag: inactive; GALR2 ag: inactive; Rev-RRE block: inactive; EphB4 ephrin blk: inactive; GALR2 blocker: inactive; S1P2 blocker: inactive

What do the screens show for `O=C(CN1C(=O)NC2(CCCC2)C1=O)NCCC1=CCCCC1`?
S1P2 ag: inactive; GALR2 ag: inactive; Rev-RRE block: inactive; EphB4 ephrin blk: 15.9; GALR2 blocker: inactive; S1P2 blocker: inactive
